According to ChEMBL document CHEMBL4219168, “Design, synthesis, and evaluation of l-cystine diamides as l-cystine crystallization inhibitors for cystinuria” (Bioorg Med Chem Lett, 2018):
Activity calls are given as the source filed them. The rule behind the calls is not given here.

Tests used:
Cystine [1] = experiment: Inhibition of L-cystine crystallization assessed as increase in apparent aqueous solubility after 72 hrs by fluorescence assay relative to CDME
In short: (§1)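 Dose-response curves were run in supersaturated aqueous L-cystine, with apparent solubility read by fluorescence assay. EC2x is the effective concentration that doubles the apparent solubility of L-cystine in water. The ratio is the potency gain over the CDME control.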

Cystine [2] = experiment: Inhibition of L-cystine crystallization assessed as increase in apparent aqueous solubility after 72 hrs by fluorescence assay; in short: as §1
Cystine [3] = experiment: Inhibition of L-cystine crystallization assessed as increase in apparent aqueous solubility at 2 to 10 uM after 72 hrs by fluorescence assay relative to CDME
Cystine [4] = experiment: Inhibition of L-cystine crystallization assessed as increase in apparent aqueous solubility at 2 to 10 uM after 72 hrs by fluorescence assay
In short: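 Supersaturated L-cystine in Millipore water was spiked 1:100 with 1 mM or 200 μM diamide stock, giving final 10 μM or 2 μM. Mixtures were held at 25 °C for 72 h. Apparent L-cystine solubility was then read with an in-house fluorescence assay. CDME served as positive control and water as blank.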

Row | SMILES | fold change (FC) (Cystine [1]) | EC2 (Cystine [2]) | inhibition (Cystine [3]) | inhibition (Cystine [4])
1 | N[C@@H](CSSC[C@H](N)C(=O)NC1CC1)C(=O)NC1CC1 | 1.8 | 3.53 µM | – | –
2 | CN[C@@H](CSSC[C@H](NC)C(=O)N1CCCCC1)C(=O)N1CCCCC1 | – | – | inactive | inactive
3 | COC(=O)[C@@H](N)CSSC[C@H](N)C(=O)OC | – | 6.37 µM | – | –
4 | CN[C@@H](CSSC[C@H](NC)C(=O)N1CCOCC1)C(=O)N1CCOCC1 | – | – | inactive | inactive
5 | CN[C@@H](CSSC[C@H](NC)C(=O)NCCO)C(=O)NCCO | – | – | inactive | inactive
6 | CN[C@@H](CSSC[C@H](NC)C(=O)N1CCCC1)C(=O)N1CCCC1 | – | – | inactive | inactive
7 | CCN(CC)C(=O)[C@H](CSSC[C@H](NC)C(=O)N(CC)CC)NC | – | – | inactive | inactive
8 | CN[C@@H](CSSC[C@H](NC)C(=O)N(C)C)C(=O)N(C)C | – | – | inactive | inactive
9 | N[C@@H](CSSC[C@H](N)C(=O)N1CCOCC1)C(=O)N1CCOCC1 | 7.4 | 0.86 µM | – | –
10 | CN1CCN(C(=O)[C@@H](N)CSSC[C@H](N)C(=O)N2CCN(C)CC2)CC1 | 24.5 | 0.26 µM | – | –
11 | N[C@@H](CSSC[C@H](N)C(=O)NCCO)C(=O)NCCO | 3.2 | 2.02 µM | – | –
12 | CN[C@@H](CSSC[C@H](NC)C(=O)NC1CC1)C(=O)NC1CC1 | – | – | inactive | inactive
13 | N[C@@H](CSSC[C@H](N)C(=O)N1CCCCC1)C(=O)N1CCCCC1 | 4 | 1.59 µM | – | –
